UHRF1 binding = UHRF1 methyl-DNA binding inhibition; Q96T88; UHRF1 binding to methylated oligo, TR-FRET; inhibition, % at 4.4 µM; 370,000 compounds, 0.75% hits; in the data active means inhibition above about 21%;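 further: UHRF1 SRA domain binding a hemimethylated CpG hairpin DNA probe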
Rin1 Abl inh = human Rin1-Abl interaction inhibition | TR-FRET Rin1/Abl binding, biochemical | inhibition, % at 7.35 µM | 360,000 compounds, 0.4% hits | P00519+Q13671; in the data active means inhibition above about 5%, passing the limit was not always enough
MBD2 inh = blocks human MBD2 binding to methylated DNA. TR-FRET, MBD2 binding to methylated oligonucleotide. inhibition, % at 4.4 µM. 370,000 compounds, 0.31% hits. AID 686964. Q9UBB5; in the data active means inhibition above about 13%
Target sequence (Q9UBB5 whole entry, looked up): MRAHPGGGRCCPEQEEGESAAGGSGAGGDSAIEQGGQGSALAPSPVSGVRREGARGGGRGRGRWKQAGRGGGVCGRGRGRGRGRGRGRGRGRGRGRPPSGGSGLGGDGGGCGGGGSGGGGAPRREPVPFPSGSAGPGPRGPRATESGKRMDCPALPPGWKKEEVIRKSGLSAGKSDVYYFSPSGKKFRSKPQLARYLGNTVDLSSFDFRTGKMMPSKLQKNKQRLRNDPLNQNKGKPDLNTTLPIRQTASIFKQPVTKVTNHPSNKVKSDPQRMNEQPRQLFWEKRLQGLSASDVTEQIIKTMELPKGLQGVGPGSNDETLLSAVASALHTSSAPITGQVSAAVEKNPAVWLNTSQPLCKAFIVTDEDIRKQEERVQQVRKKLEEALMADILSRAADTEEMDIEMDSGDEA
LEDGF integ inh = blocks HIV-1 LEDGF/p75-dependent DNA integration. AID 743269. TR-FRET IN-LEDGF/p75 DNA integration, Eu/Cy5. inhibition, % at 3.7 µM. 370,000 compounds, 0.64% hits;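 active means inhibition above the screen-wide mean plus 3 SD, cut at about 13% in these data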;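 further: signal is the Cy5 over europium emission ratio at 671 and 618 nm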
TDP2 absorb = TDP2 (human) inhibition, absorbance primary screen; O95551; inhibition, % at 12.8 µM; 370,000 compounds, 0.34% hits; AID 720702; recombinant TDP2, T5PNP hydrolysis, p-nitrophenol absorbance 415 nm;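 active means inhibition above the mean of all tested compounds plus 3 SD, set per campaign, cut at about 25% in these data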
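Evaluation: % inhibition relative to enzyme-containing and enzyme-free wells. Material: recombinant human TDP2. Benchmarks: enzyme-free and DMSO wells. Timing: enzyme reaction with compound for 2 h at 37 °C. Compound dosing: 12.8 µM only. Measured by: p-Nitrophenol epi absorbance. Reagent: T5PNP substrate at 5 mM, a TopII-DNA adduct mimic. Replication: single well per compound.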
IN multimer up = HIV-1 integrase multimerization activation, counter-screen. shares compounds with LEDGF integ inh. TR-FRET HIV-1 integrase multimerization, biochemical. activation, % at 7.7 µM. 2,000 compounds, 17% hits. AID 1053131; in the data active means activation above about 8.9%
TR-FRET interf = optically interferes with TR-FRET readout in LEDGF counter-screen; shares compounds with LEDGF integ inh; TR-FRET optical interference counterscreen, HIV-1 IN multimerization; inhibition, % at 7.7 µM; 2,000 tested, under 10 active;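 active means inhibition above the mean over all tested compounds plus 3 SD, which no compound reached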
LEDGF integ conf = LEDGF/p75-dependent HIV-1 integration inhibition, confirmation; shares compounds with LEDGF integ inh; TR-FRET LEDGF/p75-dependent HIV-1 integration, biochemical; inhibition, % at 3.7 µM; 2,000 compounds, 36% hits; in the data active means inhibition above about 14%
Large screens that a line does not name were inactive (follow-up assays come after a bar, where shown). An excerpt weighted towards active compounds, which were near 1.9% of everything screened.

CCC[C@H]1[C@@H](NC(=S)Nc2ccccc2Cl)CC[C@@]23CCCN2C(=O)CCC[C@@H]13	none (no result: Rin1 Abl inh)
Nc1n[nH]c(CCCO)n1	LEDGF integ inh 25 | IN multimer up inactive | TR-FRET interf inactive | LEDGF integ conf inactive
CN(C)S(=O)(=O)c1cccc(C(=O)N/N=C\c2ccc(-c3ccccn3)cc2)c1	none (no result: Rin1 Abl inh)
C[C@H](NC(=O)OCc1ccccc1)P(=O)(O)O	none (no result: Rin1 Abl inh)
O=C1COc2ccc(C(=O)c3ccccc3)cc2CN1	LEDGF integ inh 50.0 | IN multimer up inactive | TR-FRET interf inactive | LEDGF integ conf inactive
COc1cc2c(c(OC)c1OC)C(=O)CO2	none
CC1(C(=O)NCCC(F)(F)F)Cc2c(-c3cccc(C(F)(F)F)c3)ccnc2O1 (configuration not stated)	none
C=CCN1C(=O)[C@@H](CC(=O)N2CCSCC2)[C@]2(C(=O)OCC)CCCCC/C=C/12	none (no result: Rin1 Abl inh)
Cc1onc(-c2c(Cl)cccc2Cl)c1C(=O)c1ccc(F)cc1	none
N#CC1=C2SCN(Cc3ccco3)CN2C(=O)CC1c1cccc2ccccc12 (configuration not stated)	LEDGF integ inh 55 | IN multimer up inactive | TR-FRET interf inactive | LEDGF integ conf inactive
O=C(c1ccc(=O)oc1)N1CCOCC1	UHRF1 binding 42.8, LEDGF integ inh 29.2 | IN multimer up inactive | TR-FRET interf inactive | LEDGF integ conf 58.3
COc1ccc(NC(=O)Nc2ccccc2OC)cc1	none
N#Cc1nc(-c2cccc(Cl)c2)oc1N1CCC(C(N)=O)CC1	LEDGF integ inh 26.5 | IN multimer up inactive | TR-FRET interf inactive | LEDGF integ conf inactive
O=C(O)/C(=C\c1ccco1)NC(=O)c1cccc2ccccc12	UHRF1 binding 21.5, LEDGF integ inh 29.3 | IN multimer up inactive | TR-FRET interf inactive | LEDGF integ conf inactive
Cc1ccc(/C=C2/CNC/C(=C/c3ccc(C)cc3)C2=O)cc1	LEDGF integ inh 92 | IN multimer up inactive | TR-FRET interf inactive | LEDGF integ conf inactive
COC(=O)Cc1c(C)nc2nc(Cc3ccccc3)[nH]n2c1=O	LEDGF integ inh 14.1 | IN multimer up inactive | TR-FRET interf inactive | LEDGF integ conf inactive
Cc1ccc(-n2c(SCC(=O)c3ccc4ccccc4c3)nnc2-c2cccnc2)cc1	none (no result: Rin1 Abl inh)
Cc1cc(-c2csc(NC(=O)c3ccc(=O)[nH]c3)n2)c(C)n1Cc1ccco1	Rin1 Abl inh 8.3, LEDGF integ inh 62.6 | IN multimer up 11.4 | TR-FRET interf inactive | LEDGF integ conf 42.9
Cc1[nH]c2ccccc2c1/C=N/NC(N)=S	none
O=C(Nc1nc(-c2ccco2)c(-c2ccco2)s1)c1ccc(F)cc1F	none
NS(=O)(=O)c1ccc(CCNC(=O)c2ccc(Cl)nc2)cc1	LEDGF integ inh 16 | IN multimer up inactive | TR-FRET interf inactive | LEDGF integ conf inactive
C=CCN1[C@H](CO)[C@H](c2ccccc2)[C@@H]1C#N	none (no result: Rin1 Abl inh)
CC1=NOC(=O)/C1=C/c1ccc(N(C)C)cc1	none (no result: Rin1 Abl inh)
OCCOCCOc1ccc(-c2nn[nH]n2)cc1	UHRF1 binding 24, LEDGF integ inh 17 | IN multimer up inactive | TR-FRET interf inactive | LEDGF integ conf inactive
C[C@H]1[C@@H](OC(=O)NCc2ccc(C(F)(F)F)cc2)CC[C@@]23CCCN2C(=O)CCC[C@@H]13	none (no result: Rin1 Abl inh)
CCC(CC)NC(=O)Cc1ccc(S(=O)(=O)N2CCOCC2)s1	LEDGF integ inh 16 | IN multimer up inactive | TR-FRET interf inactive | LEDGF integ conf inactive

High-throughput results deposited in PubChem by The Scripps Research Institute Molecular Screening Center.
